Assay results published in ChEMBL document CHEMBL2029236, “Tubulin binding, protein-bound conformation in solution, and antimitotic cellular profiling of noscapine and its derivatives” (J Med Chem, 2012).
Values belong to the molecule of their own block, whether it stands above or below them. Activity calls are given as the source filed them. The rule behind the calls is not given here.

Key:
[1] = Cell cycle arrest in human PLC/PRF/5 cells assessed as accumulation at G1 phase after 24 hrs by FACS analysis (reference value: 66.8%); format: functional, cell-based
[2] = Antiproliferative activity against human Hep3B after 72 hrs by CellTiter Glo assay; format: functional, Hep 3B2
How it was run: (§1)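 Cell viability assay in hepatocellular carcinoma cell lines; IC50 values derived from concentration–response data and reported in nM.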

[3] = Antiproliferative activity against human JHH7 after 72 hrs by CellTiter Glo assay; format: functional; how it was run: as §1
[4] = Cell cycle arrest in human PLC/PRF/5 cells assessed as accumulation at G2 phase after 24 hrs by FACS analysis (reference value: 26.1%); format: functional, cell-based
[5] = test system: SNU-449; experiment: Antiproliferative activity against human SNU449 after 72 hrs by CellTiter Glo assay; format: functional, cell-based; details: SNU-449, 72 h; how it was run: as §1
[6] = test system: Huh-7; experiment: Antiproliferative activity against human HuH7 after 72 hrs by CellTiter Glo assay; format: functional, cell-based; details: Huh-7, 72 h; how it was run: as §1
[7] = test system: Bel-7402; experiment: Antiproliferative activity against human Bel7402 after 72 hrs by CellTiter Glo assay; format: functional, cell-based; details: Bel-7402, 72 h; how it was run: as §1
[8] = Antiproliferative activity against human PLC/PRF/5 after 72 hrs by CellTiter Glo assay; format: functional; details: PLC-PRF-5, 72 h; how it was run: as §1
[9] = test system: SNU-423; experiment: Antiproliferative activity against human SNU423 after 72 hrs by CellTiter Glo assay; format: functional, cell-based; details: SNU-423, 72 h; how it was run: as §1
[10] = Antiproliferative activity against human JHH2 after 72 hrs by CellTiter Glo assay; format: functional; how it was run: as §1
[11] = Antiproliferative activity against human PLC/PRF/5 cells; format: functional, cell-based; how it was run: as §1
[12] = test system: SNU-398; experiment: Antiproliferative activity against human SNU398 cells; format: functional, cell-based; how it was run: as §1
[13] = test system: HepG2; experiment: Antiproliferative activity against human HepG2 after 72 hrs by CellTiter Glo assay; format: functional, cell-based; details: HepG2, 72 h; how it was run: as §1
[14] = Antiproliferative activity against human JHH4 after 72 hrs by CellTiter Glo assay; format: functional; how it was run: as §1
[15] = test system: SNU-398; experiment: Cell cycle arrest in human SNU398 cells assessed as accumulation at G1 phase after 24 hrs by FACS analysis (reference value: 55.8%); format: functional
[16] = test system: SMMC-7721; experiment: Antiproliferative activity against human SMMC7721 after 72 hrs by CellTiter Glo assay; format: functional, cell-based; details: SMMC-7721, 72 h; how it was run: as §1
[17] = test system: SNU-398; experiment: Antiproliferative activity against human SNU398 after 72 hrs by CellTiter Glo assay; format: functional, cell-based; details: SNU-398, 72 h; how it was run: as §1
[18] = Antiproliferative activity against human SNU182 after 72 hrs by CellTiter Glo assay; format: functional, cell-based; details: SNU-182, 72 h; how it was run: as §1
[19] = test system: SNU-475; experiment: Antiproliferative activity against human SNU475 after 72 hrs by CellTiter Glo assay; format: functional, cell-based; details: SNU-475, 72 h; how it was run: as §1
[20] = Cell cycle arrest in human PLC/PRF/5 cells assessed as accumulation at sub-G1 phase after 24 hrs by FACS analysis (reference value: 1.4%); format: functional, cell-based
[21] = test system: SNU-387; experiment: Antiproliferative activity against human SNU387 after 72 hrs by CellTiter Glo assay; format: functional, cell-based; details: SNU-387, 72 h; how it was run: as §1
[22] = Antiproliferative activity against human MHCC97H after 72 hrs by CellTiter Glo assay; format: functional; how it was run: as §1
[23] = test system: SNU-398; experiment: Cell cycle arrest in human SNU398 cells assessed as accumulation at G2 phase after 24 hrs by FACS analysis (reference value: 38.2%); format: functional
[24] = organism: Bos taurus; experiment: Binding affinity to calf brain tubulin assessed as increase in fluorescence at 10 uM by fluorometry relative to control
How it was run: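 Fluorescence emission spectra of 10 μM ligand with and without 10 μM tubulin in 10 mM sodium phosphate, 0.1 mM GTP, pH 7.0, 25 °C. Emission intensity (425 nm maximum) and anisotropy were compared between bound and unbound ligand.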

[25] = test system: SNU-398; experiment: Cell cycle arrest in human SNU398 cells assessed as accumulation at sub-G1 phase at 2 uM after 24 hrs by FACS analysis (reference value: 1.2%); format: functional
[26] = test system: SNU-398; experiment: Cell cycle arrest in human SNU398 cells assessed as accumulation at G2 phase at 2 uM after 24 hrs by FACS analysis (reference value: 38.2%); format: functional
[27] = Cell cycle arrest in human PLC/PRF/5 cells assessed as accumulation at sub-G1 phase at 2 uM after 24 hrs by FACS analysis (reference value: 1.4%); format: functional, cell-based
[28] = test system: SNU-398; experiment: Cell cycle arrest in human SNU398 cells assessed as accumulation at G1 phase at 2 uM after 24 hrs by FACS analysis (reference value: 55.8%); format: functional
[29] = Cell cycle arrest in human PLC/PRF/5 cells assessed as accumulation at G2 phase at 2 uM after 24 hrs by FACS analysis (reference value: 26.1%); format: functional, cell-based
[30] = Cell cycle arrest in human PLC/PRF/5 cells assessed as accumulation at G1 phase at 2 uM after 24 hrs by FACS analysis (reference value: 66.8%); format: functional, cell-based
[31] = organism: Bos taurus; experiment: Inhibition of calf brain tubulin assembly at 10 uM by fluorometry in presence of gossipol
[32] = organism: Bos taurus; experiment: Inhibition of calf brain tubulin assembly at 10 uM by fluorometry in presence of noscapine
[33] = organism: Bos taurus; experiment: Inhibition of calf brain tubulin assembly at 10 uM by fluorometry in presence of isohomohalichondrin
[34] = organism: Bos taurus; experiment: Inhibition of calf brain tubulin assembly at 10 uM by fluorometry in presence of pironetin
[35] = organism: Bos taurus; experiment: Inhibition of calf brain tubulin assembly at 10 uM by fluorometry in presence of podophyllotoxin
[36] = organism: Bos taurus; experiment: Inhibition of calf brain tubulin assembly at 10 uM by fluorometry in presence of vinblastine
[37] = organism: Bos taurus; experiment: Binding affinity to calf brain tubulin assessed as binding constant by fluorometry; format: tissue-based
How it was run: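 Fluorescence titration in 10 mM sodium phosphate, 0.1 mM GTP, pH 7.0, 25 °C. Ligand at 5 μM was titrated with tubulin up to 100 μM. Bound and free ligand were quantified from the change in ligand fluorescence. Binding constant fitted assuming a single site, 1:1 stoichiometry and 0.87 sites per dimer. Average of five experiments.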

[38] = organism: Bos taurus; experiment: Inhibition of calf brain tubulin assembly at 10 uM by fluorometry in presence of nocodazole
[39] = Metabolic stability in S9 fraction assessed as compound remaining; format: ADME, subcellular
[40] = organism: Bos taurus; experiment: Binding affinity to calf brain tubulin alpha/beta heterodimer by NOE method; format: tissue-based
How it was run: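 Transferred NOE (TR-NOESY) of ligand with tubulin α/β heterodimer at 500 MHz, 298 K. The sign of the NOE cross-peaks is compared between ligand with tubulin and free ligand. Bound conformation derived with molecular mechanics.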

[41] = Metabolic stability in microsomes assessed as compound remaining; format: ADME, Microsome
[42] = Inhibition of calf brain tubulin assembly; set-up: species or system Bos taurus
How it was run: (§2)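 Read-out: amount of pelleted polymerized tubulin across a compound concentration range. EC50 taken at 50% reduction of the pellet. Average of three experiments.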

[43] = organism: Bos taurus; experiment: Binding affinity to calf brain tubulin assessed as increase in fluorescence at 10 uM by fluorometry in presence of Mg2+
[44] = organism: Bos taurus; experiment: Binding affinity to calf brain tubulin alpha/beta heterodimer assessed as increase in proton signal at […] by STD NMR analysis in the presence of noscapine
How it was run: (§3)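 STD NMR with freshly prepared tubulin α/β heterodimer. Ligand:protein molar ratio 30:1 ([…], […]). Read-out: enhancement of ligand proton signals in STD spectra versus an off-resonance reference spectrum acquired without protein irradiation.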

[45] = organism: Bos taurus; experiment: Binding affinity to calf brain tubulin alpha/beta heterodimer assessed as increase in proton signal at […] by STD NMR analysis; how it was run: as §3
[46] = organism: Bos taurus; experiment: Inhibition of calf brain tubulin assembly at 1 mM; how it was run: as §2

- IC50 [5]: > 100 nM
- IC50 [6]: 20 nM
- IC50 [7]: 4.2 nM
- IC50 [9]: 18.4 nM
- IC50 [12]: 46.7 nM
- IC50 [13]: > 100 nM
- IC50 [16]: 6.5 nM
- IC50 [17]: < 0.13 nM
- IC50 [19]: 29.3 nM
- IC50 [21]: 40.9 nM
Structure (SMILES): CC[C@]1(O)C[C@H]2CN(CCc3c([nH]c4ccccc34)[C@@](C(=O)OC)(c3cc4c(cc3OC)N(C=O)[C@H]3[C@@](O)(C(=O)OC)[C@H](OC(C)=O)[C@]5(CC)C=CCN6CC[C@]43[C@@H]65)C2)C1 [VINCRISTINE]
- Activity [1]: 12.2%
- IC50 [2]: > 100 nM
- IC50 [3]: 28.2 nM
- Activity [4]: 68.4%
- IC50 [8]: 22.1 nM
- IC50 [10]: > 100 nM
- IC50 [11]: 12.7 nM
- IC50 [14]: 7.2 nM
- Activity [15]: 17.1%
- IC50 [18]: 35.9 nM
- Activity [20]: 11.8%
- IC50 [22]: 21.2 nM
- Activity [23]: 64.5%

- Activity [24]: inactive
- IC50 [12]: > 2000 nM
Structure (SMILES): COc1ccc2c(c1O)C(=O)O[C@@H]2[C@H]1c2c(cc3c(c2OC)OCO3)CCN1C
- Activity [25]: 15.2%
- Activity [26]: 47.8%
- Activity [27]: 8.7%
- Activity [28]: 33.5%
- IC50 [11]: > 2000 nM
- Activity [29]: 23.3%
- Activity [30]: 62.8%

Structure (SMILES): COC(=O)Nc1nc2cc(C(=O)c3cccs3)ccc2[nH]1
- inhibition [31]: Active
- inhibition [32]: Active
- inhibition [33]: Active
- inhibition [34]: Active
- inhibition [35]: Active
- inhibition [36]: Active
- Activity [37]: 4 ×10⁵ /M
- inhibition [38]: inactive

Structure (SMILES): COc1ccc2c(c1N)C(=O)O[C@@H]2[C@H]1c2c(cc3c(c2OC)OCO3)CCN1C
- Stability [39]: < 5%
- inhibition [31]: Active
- Activity [40]: Active
- IC50 [2]: > 1000 nM
- fold change (FC) [24]: 11
- Stability [41]: < 5%
- Activity [25]: 13.8%
- EC50 [42]: 1200 nM
- inhibition [32]: Active
- inhibition [33]: Active
- IC50 [3]: 318 nM
- IC50 [5]: 283 nM
- IC50 [6]: 218 nM
- IC50 [7]: 78.4 nM
- Activity [43]: Active
- IC50 [8]: 278 nM
- Activity [26]: 59.8%
- Activity [27]: 8.4%
- inhibition [34]: Active
- IC50 [9]: 226 nM
- IC50 [10]: > 1000 nM
- Activity [28]: 22.9%
- IC50 [11]: 237 nM
- inhibition [44]: Active
- inhibition [45]: Active
- Activity [29]: 67%
- IC50 [12]: 94.3 nM
- IC50 [13]: > 1000 nM
- inhibition [35]: Active
- IC50 [14]: 107 nM
- inhibition [36]: Active
- IC50 [16]: 109 nM
- Activity [30]: 18%
- Activity [37]: 1.15 ×10⁵ /M
- inhibition [46]: 50%
- inhibition [38]: inactive
- IC50 [17]: 324 nM
- IC50 [18]: 508 nM
- IC50 [19]: 584 nM
- IC50 [21]: 59.5 nM
- IC50 [22]: 351 nM
